Screens deposited in PubChem by Broad Institute.
The entries come from a sample that favours hits as a whole.
KDM4C inh: KDM4C (human) demethylase inhibition. Q9H3R0. GST-KDM4C 2-372, H3K9me3 peptide, LANCE TR-FRET. inhibition, % at 12.5 µM. 0.15% of 96,000 active. AID 720574;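 active = mean replicate inhibition above about 25%, with at least 55% of replicates also reaching it, limit read from the data, passing the limit was not always enough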
Target sequence (Q9H3R0 2-372 limits assumed): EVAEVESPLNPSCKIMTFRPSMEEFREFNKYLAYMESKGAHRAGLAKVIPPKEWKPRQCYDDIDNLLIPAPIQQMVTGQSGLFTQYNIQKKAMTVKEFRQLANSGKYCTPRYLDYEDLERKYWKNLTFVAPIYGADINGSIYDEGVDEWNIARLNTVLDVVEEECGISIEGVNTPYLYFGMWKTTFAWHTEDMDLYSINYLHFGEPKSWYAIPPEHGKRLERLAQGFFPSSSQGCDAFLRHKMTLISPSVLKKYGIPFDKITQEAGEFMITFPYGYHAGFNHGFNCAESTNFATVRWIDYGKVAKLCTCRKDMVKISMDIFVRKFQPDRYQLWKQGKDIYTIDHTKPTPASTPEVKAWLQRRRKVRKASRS
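Assay system: GST-GASC-1 enzyme fragment 2-372 | Amount: 10 nM enzyme | Medium: HEPES buffer, pH 7.5, plus ascorbate | Reagent: H3K9me3 peptide substrate, Fe(II), 2-oxoglutarate | Doses: Single-point compound screen | Incubation: 30 min demethylation and 1 h detection at room temperature | Measured by: LANCE TR-FRET, excitation 340 nm, emissions 618 and 671 nm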
IDH1 R132H inh: blocks human IDH1 R132H reductase activity; 0.18% of 70,000 active; inhibition, % at 10 µM; AID 624101; diaphorase/resazurin fluorescence, 60 min; in the data active = inhibition above about 34%;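 note: 0% = DMSO and 100% = no enzyme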
T cruzi growth-1: blocks T. cruzi growth in NIH3T3 culture; inhibition, % at 8.34 µM; T. cruzi beta-gal in NIH3T3, GalScreen luminescence, 90 h; 5.9% of 77,000 active;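 active = mean inhibition above about 93%, with at least 55% of replicates each passing it, limit read from the data, passing the limit was not always enough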
T cruzi growth-2: inhibitors of T. cruzi proliferation | shares compounds with T cruzi growth-1 | T. cruzi beta-gal in NIH3T3, GalScreen luminescence, 90 h | inhibition, % at 8.35 µM | 72% of 5,600 active | AID 651739;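 active = mean replicate inhibition above about 95% and at least 55% of replicates individually reaching it, limit read from the data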
T cruzi growth-3: inhibitors of T. cruzi proliferation. shares compounds with T cruzi growth-1. T. cruzi beta-gal in NIH3T3, GalScreen luminescence, 90 h. inhibition, % at 2.09 µM. 21% of 5,600 active;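 active = mean inhibition above about 95%, with at least 55% of replicates also reaching it, limit read from the data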;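 note: plate controls were neutral control median for no effect and positive control median for full effect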
NIH3T3 tox: NIH/3T3 (mouse) viability loss | cytotoxicity (signal decrease), % at 8.35 µM | 14% of 5,600 active | NIH/3T3 viability, CellTiter-Glo ATP luminescence, 90 h | shares compounds with T cruzi growth-1;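 active = mean signal decrease across replicates above about 35% based on untreated-well scatter, with enough replicates individually passing, limit read from the data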;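 note: 0% = median of neutral control wells and 100% = median of positive control wells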
NIH3T3 tox 2: cytotoxicity in mouse NIH/3T3 fibroblasts | AID 651744 | shares compounds with T cruzi growth-1 | NIH/3T3 viability, CellTiter-Glo ATP luminescence, 90 h | inhibition, % at 24.9 µM | 56% of 5,600 active;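 active = mean loss of cell viability signal at or above a set limit, and enough replicates individually reaching it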;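 note: 0% = median of neutral control wells and 100% = median of positive control wells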
Starred values were filed as active, the others as inactive; u = inconclusive; x = not tested or not shown.

SMILES	KDM4C inh	IDH1 R132H inh	T cruzi growth-1	others
C[C@H](O)C#Cc1ccc([C@H]2[C@@H](CO)N3CCCCN(C(=O)c4ccncc4)C[C@@H]23)cc1	1	x	12
C[C@H](CO)N1C[C@H](C)[C@H](CN(C)S(=O)(=O)c2ccsc2)OCc2ccccc2-c2c(n(C)c3ccccc23)C1=O	0	1	68
CC(=O)c1cccc(N(CC(=O)Nc2ccc(C(F)(F)F)cc2)S(C)(=O)=O)c1	x	0	x
N#Cc1ccc(-c2ccc([C@H]3[C@@H](CO)N4CCCCN(S(=O)(=O)c5ccccc5)C[C@@H]34)cc2)cc1	-1	x	96*	T cruzi growth-2=107*;T cruzi growth-3=38;NIH3T3 tox=-12;NIH3T3 tox 2=11
O=C(C[C@@H]1CC[C@H]2[C@@H](COC[C@H](O)CN2CCC(F)(F)F)O1)NCc1ccc(Oc2ccccc2)cc1	0	x	53
COc1cc(-c2nc3sc4c(c3c(=O)[nH]2)CCCC4)cc(Br)c1OCC(=O)O	x	0	x
COc1ccc(OC)c(NC(=O)COc2ccc(C(=O)Nc3cccc(C)c3C)cc2)c1	x	1	x
COc1ccccc1-c1cc(-c2ccccc2)nc(SCC(=O)c2cc3ccccc3oc2=O)c1C#N	x	0	x
CCCC#Cc1ccc([C@@H]2[C@H](CO)N3CCCCN(C(=O)NC4CCCC4)C[C@@H]23)cc1	-3	x	u	T cruzi growth-2=109*;T cruzi growth-3=89;NIH3T3 tox=14;NIH3T3 tox 2=103*
C[C@H]1CN([C@@H](C)CO)C(=O)c2cccc(NC(=O)c3ccncc3)c2O[C@H]1CN(C)Cc1ccc2c(c1)OCO2	1	0	97*	T cruzi growth-2=108*;T cruzi growth-3=86;NIH3T3 tox=3;NIH3T3 tox 2=u
c1ccc2sc(SCc3nc4c5c6c(sc5ncn4n3)CCCC6)nc2c1	x	0	x
C[C@@H]1CN([C@H](C)CO)C(=O)c2cc(NS(=O)(=O)c3ccc(Cl)cc3)ccc2O[C@H]1CN(C)Cc1ccc(C(F)(F)F)cc1	1	3	80
CC(C)CC#Cc1cnc2c(c1)C(=O)N([C@H](C)CO)C[C@@H](C)[C@H](CN(C)C(=O)Nc1cc(F)ccc1F)O2	0	x	107
Cc1ccccc1S(=O)(=O)N1CC[C@@H]2[C@@H](CO)Nc3ccc(-c4ccccc4F)cc3[C@@H]21	-3	x	119*	T cruzi growth-2=102*;T cruzi growth-3=85;NIH3T3 tox=39*;NIH3T3 tox 2=104*
CN(C)C(=O)c1cccc(-c2ccc3c(c2)[C@@H]2[C@@H](CCN2C(=O)C2CCCC2)[C@H](CO)N3)c1	0	x	x
C[C@@H]1CN([C@H](C)CO)C(=O)c2c(c3ccccc3n2C)-c2ccccc2CO[C@@H]1CN(C)C(=O)c1cc(Cl)cc(Cl)c1	-2	x	x
[O-][NH2+]c1ccc(O)c2ncccc12	x	-3	x
CO[C@@H]1CN(C)C(=O)c2cc(NC(=O)c3nc4ccccc4s3)ccc2OC[C@H](C)N(Cc2ccncc2)C[C@H]1C	x	23	88
CCc1csc(N2[C@H](C#N)[C@H](c3ccc(-c4ccc(F)cc4)cc3)[C@@H]2CO)n1	-4	x	102*	T cruzi growth-2=101*;T cruzi growth-3=110*;NIH3T3 tox=13;NIH3T3 tox 2=37*
O=C(c1cccc(F)c1)N1CC(=O)N2[C@H](CO)[C@H](c3ccc(/C=C/c4ccccc4)cc3)[C@@H]2C1	0	x	x
C[C@H]1CN([C@@H](C)CO)C(=O)c2cc(NS(=O)(=O)c3ccc(Cl)cc3)ccc2O[C@H]1CN(C)Cc1ccc(C(F)(F)F)cc1	-4	-1	129*	T cruzi growth-2=109*;T cruzi growth-3=72;NIH3T3 tox=32;NIH3T3 tox 2=103*
CC(C)NC(=O)N(C)C[C@@H]1Oc2cc(C#Cc3ccc(F)cc3)ccc2S(=O)(=O)N([C@H](C)CO)C[C@@H]1C	0	-4	111*	T cruzi growth-2=97*;T cruzi growth-3=u;NIH3T3 tox=11;NIH3T3 tox 2=10
CCCN(C)C[C@@H]1Oc2cc(C#Cc3cccnc3)ccc2S(=O)(=O)N([C@H](C)CO)C[C@@H]1C	6	1	51
CCc1ccc(OCC(=O)Nc2ccccc2C(N)=O)c(Br)c1	x	0	x
CC(C)CC#Cc1cnc2c(c1)C(=O)N([C@H](C)CO)C[C@@H](C)[C@H](CN(C)Cc1cccc(F)c1)O2	-2	-2	103*	T cruzi growth-2=106*;T cruzi growth-3=46;NIH3T3 tox=24;NIH3T3 tox 2=102*
SMILES	KDM4C inh	IDH1 R132H inh	T cruzi growth-1	others
COc1ccc(S(=O)(=O)N(C)C[C@H]2OCCCC[C@@H](C)Oc3ccc(NC(=O)Nc4ccc(C(F)(F)F)cc4)cc3C(=O)N([C@@H](C)CO)C[C@H]2C)cc1	1	x	89
Cc1ccc(S(=O)(=O)Nc2ccc3c(c2)C(=O)N([C@@H](C)CO)C[C@H](C)[C@@H](CN(C)C(=O)Cc2ccccc2)OCCCC[C@@H](C)O3)cc1	-3	2	u	T cruzi growth-2=106*;T cruzi growth-3=64;NIH3T3 tox=-28;NIH3T3 tox 2=-4
COc1ccc(-c2ccc(C#N)c(SCC(=O)Nc3cccc(C(F)(F)F)c3)n2)cc1	x	0	x
C[C@H]1CCCCO[C@@H](CN(C)C(=O)Nc2ccc(C(F)(F)F)cc2)[C@@H](C)CN([C@@H](C)CO)C(=O)c2cc(NS(=O)(=O)c3ccccc3)ccc2O1	1	x	u	T cruzi growth-2=u;T cruzi growth-3=107*;NIH3T3 tox=-10;NIH3T3 tox 2=18
C[C@H]1CN([C@@H](C)CO)S(=O)(=O)c2ccc(C3=CCCC3)cc2O[C@@H]1CN(C)Cc1cncnc1	3	x	54
CC(C)CC#Cc1ccc2c(c1)O[C@H](CN(C)CC1CCOCC1)[C@@H](C)CN([C@@H](C)CO)S2(=O)=O	-2	0	106
C[C@H](CO)N1C[C@H](C)[C@@H](CN(C)C(=O)Cc2ccncc2)Oc2cc(C#Cc3ccccc3F)ccc2S1(=O)=O	-1	x	x
O=C(c1cccc(F)c1)N1CC[C@@H]2[C@H]1c1cc(C#Cc3ccc(F)cc3)ccc1N[C@@H]2CO	-2	x	114*	T cruzi growth-2=108*;T cruzi growth-3=91;NIH3T3 tox=-2;NIH3T3 tox 2=79*
COc1ccc(C(=O)COc2ccc(NC(=O)c3ccccc3[N+](=O)[O-])cc2)cc1	x	0	x
Cc1ccc(-c2cnc3c(c2)C(=O)N([C@H](C)CO)C[C@H](C)[C@@H](CN(C)C(=O)c2cccnc2)O3)cc1	7	15	11
CCCC#Cc1ccc([C@@H]2[C@H](CO)N3CCCCN(Cc4cccnc4)C[C@@H]23)cc1	-1	x	103*	T cruzi growth-2=105*;T cruzi growth-3=81;NIH3T3 tox=29;NIH3T3 tox 2=104*
OC[C@@H]1[C@H](c2ccc(-c3ccc(F)cc3)cc2)[C@H]2CN(Cc3ccncc3)CCCCN12	3	x	108*	T cruzi growth-2=92;T cruzi growth-3=70;NIH3T3 tox=u;NIH3T3 tox 2=104*
